Measurements reported in the EternaBench riboswitch data.

Test system: MS2 coat protein
Assay: apparent Kd, MS2 coat protein; higher = weaker binding; RNA-MaP array; FMN 200 µM where present
In short: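 Stalled E. coli RNA polymerase transcribed each design on Illumina sequencing-chip clusters. The clusters were titrated with SNAP-549-labelled MS2 coat protein, starting at 0.7 or 1.5 nM and doubling up to 3 µM, first without ligand and then with constant ligand, in 100 mM Tris-HCl pH 7.5, 80 mM KCl, 4 mM MgCl2, BSA, DTT, yeast tRNA and Tween-20. Green signal was normalised to red-channel RNA signal and to the control-cluster median Fmax. The apparent Kd is the median of filtered binding-curve fits made for each cluster.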

[1] = designed as: ON switch for flavin mononucleotide, no ligand
[2] = ligand present: flavin mononucleotide, designed as: ON switch for flavin mononucleotide
[3] = ligand present: flavin mononucleotide, designed as: OFF switch for flavin mononucleotide
[4] = designed as: OFF switch for flavin mononucleotide, no ligand

Sequence	apparent Kd [1]	apparent Kd [2]	apparent Kd [3]	apparent Kd [4]
ACAUGAGGAUCACCCAUGUAGAAUGAAGAAGGUAGAUACUUGAGACUCACCCAUGUACAUAGGACUAAGGAUAUUCUAAUAAUU	14.1 nM	10.7 nM	–	–
UCGGCGCGAGGAUAUACGGUUGCUUGGUAGGGUCGUGGCGUACAUGAGGAUCACCCAUGUAGAAGGCGCGCCGC	–	–	60.3 nM	–
AGUGCUAUGUAGAAGGCAGAUCUGAUUCAGAUCUGAGGAUAUACAUGAGGAUCACCCAUGUUAUGCACCAGCACGAGAGUGCAC	–	–	16.8 nM	7.91 nM
CGCCGACAUGAGGAUCACCCAUGUCACAACUGGUCAGGAUAUGGUAUGAAAUGGCUAUUGCCAGAAGGGACCUCAG	40.9 nM	20.4 nM	–	–
GCUGUCGCAUGAGGAUAUGGUCAGCUUUGCUGACCAGAAGGCAUGUCAAUAGACAUGAGGAUCACCCAUGUAGUUCGGGCGGCU	849 nM	76.1 nM	–	–
AGUGUCAUCGAGAAGGCCUCGACAUGAGGAUCACCCAUGUUGUUAUAUGGGAGGAUAUCGAUGAUACAGCUACGUUUCGUAGCA	51.6 nM	14.7 nM	–	–
GCUAUCGAUGUAGGAUAUGCUAUAGAAACUAUGGCAGAAGGACAUGAGGAUCACCCAUGUCAAUGGAUGGAGAGAAGAGAUGGC	–	–	68.7 nM	26.7 nM
UGGUGAAGUGUAGGAUAUGGAGAUGGGUUUUGGCCAGAAGGACAUGAGGAUCACCCAUGUGGUAGAGGGUUGGUGGUAGCUCCU	–	–	31.7 nM	36.2 nM
CCUCCACAUUAGGAUAUCGUCACAGAAAUGUGACGAGAAGGAAUGACAUGAGGAUCACCCAUGUUAUCGUGAUG	–	–	54.9 nM	21.2 nM
AUGUGCCUAGGAUAUACAUGAGGAUCACCCAUGUUAACACUGCAAUCAAGUUAAUAUUGUAGAAGGAGGUGUAA	–	–	27.5 nM	27.6 nM
UCGAACUUUCAUGUAAUUCGCACAUGAGGAUCACCCAUGUACGAGGAUAUGUACCUGAACGGCUAACAGAAGGCGUACUGGGCA	–	–	83.3 nM	242 nM
UUCAGCUCGUGAGGAUAUACAUGUGCUGGAAACAGCACUAUUAAGAUCACAUGAGGAUCACCCAUGUAGAAGGCACGAGCUGAG	–	–	585 nM	48 nM
GUGGUACAUGAGGAUCACCCAUGUCAGGAUAUCGUGUGUUUUUUUUCGGCCGCGCGCGCGAGAAGGGACGUCUU	–	–	21.6 nM	21.6 nM
GUCGGGAUUACAUGAGGAUCACCCAUGUCAGAACGGGCAGUUAGAAGGUGCCAUUAGGGAGAGGGUAAGGAUAUAAUUUUUGGC	12 nM	10.4 nM	–	–
AUAUCCGAAGCAGGAUAUCGACGAGGUGUCGAGGUAGAGCGUACUCACAUGAGGAUCACCCAUGUCGAGAAGGGCUACAGGAUA	–	–	52.2 nM	27.8 nM
UUUAAUUUAAUUAAGAUCACAUGAGGAUCACCCAUGUAAUUAUAGGAUAUCAGCUCGAAUAGAGCUGAGAAGGAUAAUUACAUA	–	–	57.7 nM	89.5 nM
AUAAAACAAAACCACACAUGAGGAUCACCCAUGUCAAGAUUACAGGAUAUCCGGCAGAGAUGCAAGGAGAAGGGUGAUCCCAAA	17.3 nM	56.9 nM	–	–
AGAAACUACGAGAAGGACAUGAGAACCUUCAUUUACAUGAGGAUCACCCAUGUAGGAUAUCGUAGUUUCAGGAUCGUGAGAUCA	–	–	232 nM	45.6 nM
UUCGUGCAGCUUUGCUGUACGCGUACAUGAGGAUCACCCAUGUAGGAUAUGGUAGGCAAAGUUUACUAGAAGGAUAUAGUGAUC	–	–	14.3 nM	13.2 nM
AGCCACAGUUCAGGAUAUGCGGGCCGACUGGUAGCAGAAGGGAACAUGAGGAUCACCCAUGUAGGUCAUACGGGCUACGUCGAA	–	–	45.6 nM	11.6 nM
AAAAAAAAAACUCAGGAUAUAGAUUGUUGAACAUGAGGAUCACCCAUGUAGUGAAAAGCGAAAAACUAGAAGGGAGGAAAAAAAAA	82.5 nM	46 nM	–	–
AAGGAUCGAGGAUAUACAUAGAUACAGAUACAUGUAUACGUACAUGAGGAUCACCCAUGUAGAAGGCGAUCAUA	–	–	214 nM	37.1 nM
CAAUUUAUAGCAGGAUAUACAAUACAAUGAUUAGUAGAAGGGUUUAAUACAUGAGGAUCACCCAUGUCAUGUGUCAUAAUAACC	–	–	23.5 nM	31.2 nM
